Screening data: PubChem BioAssay, Johns Hopkins Ion Channel Center
TRPC4 potent: TRPC4 (mouse) allosteric potentiation. Q9QUQ5. HEK293 TRPC4beta/mu-opioid, DAMGO EC20, Fluo-4 Ca2+ flux; stronger effect = higher value. B-score at 10 µM. 0.42% of 310,000 active. AID 2227;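 active = B-score of calcium response area above 5 SD of library B-scores, with initial fluorescence ratio within 5 SD of library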;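 note: B-score of integrated fluorescence ratio over time as area under calcium response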
Target sequence (Q9QUQ5 whole entry, looked up): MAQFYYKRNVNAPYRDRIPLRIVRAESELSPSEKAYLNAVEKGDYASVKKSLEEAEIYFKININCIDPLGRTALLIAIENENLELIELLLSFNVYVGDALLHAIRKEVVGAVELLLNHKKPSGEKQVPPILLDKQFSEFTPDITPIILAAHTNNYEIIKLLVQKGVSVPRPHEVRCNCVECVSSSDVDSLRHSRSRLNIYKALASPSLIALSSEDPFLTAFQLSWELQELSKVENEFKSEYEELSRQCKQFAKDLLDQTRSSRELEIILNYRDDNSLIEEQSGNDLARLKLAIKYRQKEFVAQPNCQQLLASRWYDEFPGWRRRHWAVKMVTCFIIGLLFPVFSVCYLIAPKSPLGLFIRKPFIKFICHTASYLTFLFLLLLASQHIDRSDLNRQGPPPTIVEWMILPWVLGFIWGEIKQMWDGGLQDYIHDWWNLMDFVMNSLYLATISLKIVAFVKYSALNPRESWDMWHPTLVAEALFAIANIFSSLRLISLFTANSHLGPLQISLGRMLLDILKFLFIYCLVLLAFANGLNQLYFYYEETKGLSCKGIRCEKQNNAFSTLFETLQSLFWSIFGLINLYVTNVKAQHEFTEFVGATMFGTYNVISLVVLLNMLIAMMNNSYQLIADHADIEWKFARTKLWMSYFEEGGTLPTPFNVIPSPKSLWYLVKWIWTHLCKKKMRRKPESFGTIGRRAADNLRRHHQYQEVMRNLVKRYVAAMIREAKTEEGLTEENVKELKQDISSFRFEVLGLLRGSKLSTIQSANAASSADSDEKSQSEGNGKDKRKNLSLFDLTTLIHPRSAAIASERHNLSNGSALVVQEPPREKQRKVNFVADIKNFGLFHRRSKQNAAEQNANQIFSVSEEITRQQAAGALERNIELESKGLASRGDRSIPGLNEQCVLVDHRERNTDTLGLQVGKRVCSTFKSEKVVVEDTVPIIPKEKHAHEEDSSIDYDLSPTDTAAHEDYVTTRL
TRPC6 inhibitor: mouse TRPC6 channel inhibition; Q61143; HEK293-TRPC6, membrane potential dye, ACh-evoked depolarization; stronger effect = lower value; B-score at 10 µM; 1.1% of 310,000 active; AID 2553;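 active = B-score under library mean minus 3 SD, initial fluorescence not abnormally high, positive integrated signal ratio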;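 note: B-score derived from integrated fluorescence ratio over the kinetic read; more negative B-score means stronger inhibition of depolarization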
Kir21 inh: blocks the mouse Kir2.1 inward-rectifier potassium channel. B-score at 10 µM. AID 1672. 0.85% of 310,000 active. HEK293-Kir2.1, FluxOR thallium flux fluorescence; stronger effect = lower value;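 active = fluorescence ratio B-score at or below minus 3 SD of library scores, with starting-brightness B-score within 2 SD, cut at about -4.2 in these data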;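 note: channel flux triggered by added potassium and thallium sulfate stimulus; B-score of peak minus minimum fluorescence over baseline after thallium stimulus; more negative B-score means stronger Kir2.1 block with less thallium influx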
TRPC6 activator: activates the mouse TRPC6 cation channel; B-score at 10 µM; AID 2550; Q61143; HEK293-TRPC6 membrane potential dye fluorescence; stronger effect = higher value; 0.13% of 310,000 active;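 active = B-score of the integrated fluorescence ratio above library mean plus 3 SD, and starting fluorescence ratio within library mean plus 5 SD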;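 note: higher score means more depolarization so channel activation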
TRPC4 act: TRPC4 (mouse) channel activation. Q9QUQ5. HEK293 TRPC4beta/mu-opioid, Fluo4 calcium fluorescence; stronger effect = higher value. B-score at 10 µM. 0.49% of 310,000 active. AID 2237;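 active = B-score above 5 SD of library B-scores, and initial fluorescence ratio not above library mean plus 5 SD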;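 note: positive B-score marks a calcium rise read as TRPC4 activation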
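Technique: kinetic Fluo4 calcium fluorescence; Test system: TRPC4beta and mu-opioid receptor HEK293 stable cells; Measure: B-scored integrated calcium fluorescence ratio; Benchmarks: low control buffer alone, high control maximal DAMGO; Schedule: 45 min room-temperature Fluo4 loading, 110 s read.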
TRPC4 inh: blocks the mouse TRPC4 cation channel; HEK293 TRPC4beta/mu-opioid, DAMGO-evoked Fluo4 calcium flux; stronger effect = lower value; B-score at 10 µM; 0.39% of 300,000 active;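 active = B-score over 3 SD under the library average, no early fluorescence shift, positive overall ratio signal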
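Assay system: TRPC4beta/mu-opioid receptor HEK293 cell line; compound dosing: single concentration per test compound; detection: Fluo4 Ca2+ flux fluorescence; evaluation: per-well B score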
* hit, by the source's call; i = inactive. Shown are actives, neighbours in structure and some others; about 3% of the full set was active somewhere.

SMILES	TRPC4 potent	TRPC6 inhibitor	Kir21 inh	TRPC6 activator	TRPC4 act	TRPC4 inh
NC1=NC2(CCN(Cc3ccccc3)CC2)n2c(nc3ccccc32)N1	i	i	1.4	i	87*	i
C/C(=N\NC(=O)c1cc(C)nc2ccccc12)c1cccc(Cl)c1	i	i	-0.93	i	i	i
Cc1cc(OCc2cc(C(=O)NCC3(C)COC3)no2)cc(C)c1Cl	i	i	1.4	i	i	-6*
COc1cc([N+](=O)[O-])ccc1NC(=O)NCC1CCN(Cc2ccc(Cl)cc2)CC1	i	i	-5.6*	i	i	i
O=C(COc1ccc2c(c1)CCC2)Nc1ccccn1	i	i	-0.25	i	i	i
CCN(CC)C(=S)SSC(=S)N(CC)CC	i	i	-4.5*	i	i	i
CCCCC(c1nnnn1C(C)C)N1CCN(C(=O)c2ccco2)CC1 (stereo not drawn)	i	i	0.96	i	i	i
CC(C)c1ccc(NC(=O)C2=NNC(=O)CC2)cc1	i	i	0.28	i	i	i
Cn1cc(CN2CCC(C(=O)N3CCCCC3)CC2)c(-c2ccccc2F)n1	i	i	-0.18	i	i	i
O=[N+]([O-])c1ccc(Nc2ccccc2)c2nonc12	i	i	0.68	i	i	i
CCN1CCN(c2c(S(=O)(=O)c3ccc(C)c(C)c3)cnc3ccc(F)cc23)CC1	i	i	-0.36	i	61*	i
COc1c(Cl)ccc(Cl)c1C(=O)NC(=S)N1CCOCC1	i	i	-0.68	i	i	i
COc1ccc(OC)c(NC(=O)NNS(=O)(=O)c2ccc(C)cc2C)c1	i	i	-0.52	i	i	i
Nc1nnc(-c2cccc([N+](=O)[O-])c2)o1	i	i	1.4	i	i	i
CC(=O)Nc1ccc(/C=N\NC(=O)CNS(=O)(=O)c2ccc([N+](=O)[O-])cc2)cc1	i	i	-0.04	i	i	i
CCCCN(CC)CCNC(=O)c1cc2c(=O)n(C)c3ccccc3c2n1C	14*	i	-1.2	i	67*	i
Cc1cccc(CN2CCCC(C(=O)Nc3ccccc3Oc3cccnc3)C2)c1 (stereo not drawn)	i	i	-5.5*	i	i	-6*
Cc1cc(Nc2ccccc2)nc2cc(O)ccc12	i	i	-5.2*	i	i	-7*
CCCCN(CC)CCCNC(=O)c1ccc2c(c1)N(CC)C(=O)c1ccccc1S2(=O)=O	14*	i	1.4	i	i	i
COc1ccc(C(=O)C2CCN(C(=O)c3ccc(F)cc3)CC2)cc1	i	i	0.34	i	i	i
CCOc1ccccc1NC(=O)CNC(=O)CNC(=O)Cc1ccccc1	i	i	0.78	i	i	i
O=C(c1cc2cc(Br)cc(Br)c2oc1=O)N1CCCC1	17*	i	0.01	i	i	i
CCOC(=O)c1cn2nc(SCc3ccccc3)nc2nc1C	i	i	1	i	i	i
CCOc1ccccc1NC(=O)c1ccccc1-c1ccccc1	i	i	-4.8*	i	i	i
COc1ccc(C)cc1N(CC(=O)NCCSCc1cccc(Cl)c1)S(C)(=O)=O	i	i	-1.2	i	i	i
SMILES	TRPC4 potent	TRPC6 inhibitor	Kir21 inh	TRPC6 activator	TRPC4 act	TRPC4 inh
COc1cc(Cl)c(C)cc1NC(=O)CNC(C)c1ccccc1OC (stereo not drawn)	i	i	-4.2*	i	i	i
O=C(O)c1cccc(NC2=C(Cl)C(=O)c3ccccc3C2=O)c1	i	i	-7.3*	i	i	i
O=C(c1cccs1)c1coc2ccc(O)c(CN3CCOCC3)c12	i	i	-4.2*	i	i	i
COc1cc(CNC(C)(C)CO)cc(Br)c1OCc1ccc(Cl)cc1	i	i	-4.8*	i	i	i
Cc1nn(C)c(Oc2cccc(C(F)(F)F)c2)c1C=O	i	i	0.03	i	i	i
O=C(Nc1ccccc1N1CCOCC1)c1cccc2c(Br)cccc12	i	i	-2.5	i	i	i
Cc1ccnc(NC(=O)c2ccc(S(=O)(=O)N3CCC(C)CC3)cc2)c1	i	i	-1.8	i	i	i
N#C/C(=C\c1ccccc1)C(=O)N(c1ccccn1)C1CCCCC1	i	i	-11*	i	i	i
O=c1c2cc(Br)ccc2nc(-c2ccc(Cl)cc2)n1O	i	i	-1.7	i	175*	i
COc1ccc(CC(=O)Nc2ccc(N3CCCC3)c(C)c2)cc1	i	i	-9.8*	i	i	i
Cc1ccc2c(c1)N(C(=O)CCC(=O)NCc1ccccc1)CC(C)O2 (stereo not drawn)	i	i	0.24	i	i	i
Cc1cccc(N2CC(O)(c3cccs3)[N+]3=C2CCCC3)c1 (stereo not drawn)	i	i	0.42	i	i	i
Cc1ccc(C)c(OCC(=O)N/N=C/c2c(C)nn(-c3ccccc3)c2Cl)c1C	i	i	-4.4*	i	i	i
CC(CC(=O)N(CCC1=CCCCC1)c1c(N)n(Cc2ccccc2)c(=O)[nH]c1=O)c1ccccc1 (stereo not drawn)	i	i	0.1	i	i	i
Cc1cc(C)c(NC(=O)CS(=O)CC(=O)N2CCN(c3cccc(C)c3C)CC2)c(C)c1 (stereo not drawn)	i	i	1.8	i	i	i
CCN(CC)S(=O)(=O)c1ccc(NC(=O)c2nc3nc(C)cc(C)n3n2)cc1	i	i	0.42	i	i	i
O=C(CN1CCN(Cc2ccccc2)CC1)Nc1cccc(Br)c1	i	i	-4.6*	i	i	i
CCc1c(-c2n[nH]c(=S)n2Cc2ccccc2)csc1C	i	i	-9.3*	i	i	i
COc1ccc(Cl)cc1-c1n[nH]c(=S)n1Cc1ccccc1	i	i	-4.3*	i	i	i
COc1ccc(OC)c(-c2cc(C3CCN(c4cc(Cl)nc(N)n4)CC3)[nH]n2)c1	12*	i	3.3	i	i	i
CC1CCN(c2nc(CN3CCCCC3)nc3scc(-c4ccccc4)c23)CC1	i	i	-7.6*	i	i	i
COc1cc2c(cc1OC)C(COc1ccc(F)cc1)NCC2 (stereo not drawn)	i	i	-0.72	i	i	i
CC(C)c1ccccc1OCC(=O)NC1CCCc2ccccc21 (stereo not drawn)	i	i	-7*	i	i	i
